Bioassay records from PubChem BioAssay.
T cruzi growth-1: T. cruzi intracellular proliferation inhibitors, primary screen, cell-based, beta-gal Tulahuen parasites, NIH3T3 host, luminescence; T. cruzi beta-gal in NIH3T3, GalScreen luminescence, 90 h; inhibition, % at 8.34 µM; 77,000 tested, 5.9% active;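 active = mean inhibition above about 93%, with at least 55% of replicates each passing it, limit read from the data, passing the limit was not always enough; inconclusive = only one of those two conditions holds; inactive = neither condition holds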
IDH1 mut inh: inhibitors of IDH1 R132H reductase, primary screen, biochemical, plate reader, single point | inhibition, % at 10 µM | diaphorase/resazurin fluorescence, 60 min | Isocitrate dehydrogenase [NADP] cytoplasmic (Homo sapiens), O75874 | AID 624101, 2012 | 70,000 tested, 0.18% active; in the data active = inhibition above about 34%; inconclusive = no clear call, values can overlap the other calls; inactive = below about 11%;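 also: 0% = DMSO and 100% = no enzyme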
Target sequence (O75874 whole entry R132H): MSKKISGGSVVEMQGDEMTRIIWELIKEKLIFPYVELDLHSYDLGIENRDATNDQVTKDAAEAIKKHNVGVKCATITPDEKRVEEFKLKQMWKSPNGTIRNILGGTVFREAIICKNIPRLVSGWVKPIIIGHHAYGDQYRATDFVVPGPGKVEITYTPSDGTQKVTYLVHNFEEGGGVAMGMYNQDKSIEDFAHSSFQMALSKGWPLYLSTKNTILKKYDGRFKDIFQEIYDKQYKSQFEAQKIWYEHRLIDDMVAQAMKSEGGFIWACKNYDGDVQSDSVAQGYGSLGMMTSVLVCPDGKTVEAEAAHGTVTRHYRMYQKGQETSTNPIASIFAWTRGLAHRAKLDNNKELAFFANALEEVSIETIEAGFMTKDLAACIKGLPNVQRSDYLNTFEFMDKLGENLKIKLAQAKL
KDM4C inh: inhibitors of GASC-1 (KDM4C) histone demethylase, primary screen, biochemical, single concentration HTS. GST-KDM4C 2-372, H3K9me3 peptide, LANCE TR-FRET. Lysine-specific demethylase 4C (Homo sapiens), Q9H3R0. 96,000 tested, 0.15% active. inhibition, % at 12.5 µM. AID 720574, 2013;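 active = mean replicate inhibition above about 25%, with at least 55% of replicates also reaching it, limit read from the data, passing the limit was not always enough; inconclusive = only one of those two conditions met; inactive = neither condition met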
Target sequence (Q9H3R0 2-372 limits assumed): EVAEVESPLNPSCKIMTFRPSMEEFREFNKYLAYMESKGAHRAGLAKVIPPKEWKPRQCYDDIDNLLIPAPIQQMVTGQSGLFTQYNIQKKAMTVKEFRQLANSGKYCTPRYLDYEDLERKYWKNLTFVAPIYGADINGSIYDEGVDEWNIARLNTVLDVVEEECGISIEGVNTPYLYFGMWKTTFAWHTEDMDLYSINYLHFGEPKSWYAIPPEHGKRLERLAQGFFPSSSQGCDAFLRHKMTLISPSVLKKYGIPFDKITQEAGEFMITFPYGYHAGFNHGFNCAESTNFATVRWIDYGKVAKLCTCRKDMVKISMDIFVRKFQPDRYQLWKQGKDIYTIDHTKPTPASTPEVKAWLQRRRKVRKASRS
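Material: N-terminal GST-fused human GASC-1 (KDM4C) fragment, residues 2-372. Input: 10 nM enzyme. Incubation: enzyme reaction 30 min, then detection 60 min, both room temperature. Doses: one test concentration per compound. Read-out basis: inhibition from TR-FRET ratio decrease. Detection: LANCE TR-FRET, excitation 340 nm, emissions 618 and 671 nm.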
T cruzi growth-2: T. cruzi intracellular proliferation inhibitors, confirmation, cell-based, NIH3T3 host, beta-gal parasite, luminescence, cherry-pick; shares compounds with T cruzi growth-1; T. cruzi beta-gal in NIH3T3, GalScreen luminescence, 90 h; inhibition, % at 8.35 µM; 5,600 tested, 72% active;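 active = mean replicate inhibition above about 95% and at least 55% of replicates individually reaching it, limit read from the data; inconclusive = only one of the two criteria is met; inactive = neither criterion is met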
T cruzi growth-3: inhibitors of intracellular T. cruzi replication, confirmation, NIH3T3 host cells, beta-gal parasites, cherry-pick, set 2; shares compounds with T cruzi growth-1; T. cruzi beta-gal in NIH3T3, GalScreen luminescence, 90 h; inhibition, % at 2.09 µM; 5,600 tested, 21% active;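 active = mean inhibition above about 95%, with at least 55% of replicates also reaching it, limit read from the data; inconclusive = meets just one of the two conditions; inactive = meets neither condition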;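 also: plate controls were neutral control median for no effect and positive control median for full effect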
NIH3T3 tox: cytotoxicity in mouse NIH/3T3 fibroblasts, confirmation, cytotoxicity control for T. cruzi proliferation inhibitor project, cell-based, cherry-pick, single point. shares compounds with T cruzi growth-1. NIH/3T3 viability, CellTiter-Glo ATP luminescence, 90 h. cytotoxicity (signal decrease), % at 8.35 µM. 5,600 tested, 14% active. AID 651742, 2012;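 active = mean signal decrease across replicates above about 35% based on untreated-well scatter, with enough replicates individually passing, limit read from the data; inconclusive = no rule stated though some were filed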;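 also: 0% = median of neutral control wells and 100% = median of positive control wells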
3T3 cytotox 2: NIH/3T3 fibroblast cytotoxicity, confirmation, cytotoxicity control, cell-based, cherry-pick, single point, set 2. shares compounds with T cruzi growth-1. NIH/3T3 viability, CellTiter-Glo ATP luminescence, 90 h. inhibition, % at 24.9 µM. 5,600 tested, 56% active;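 active = mean loss of cell viability signal at or above a set limit, and enough replicates individually reaching it; inconclusive = meets only the mean limit or only the replicate share; inactive = meets neither condition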;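 also: 0% = median of neutral control wells and 100% = median of positive control wells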
The depositor's hits bear a star; u = inconclusive; x = no result shown. This is one part of a sample in which hits are shown more often than they occur.

SMILES	T cruzi growth-1	IDH1 mut inh	KDM4C inh	T cruzi growth-2	T cruzi growth-3	NIH3T3 tox	3T3 cytotox 2
CS(=O)(=O)N(CC(=O)Nc1ccc(F)c(Cl)c1)Cc1ccccc1	x	-0.5	x	x	x	x	x
COc1cccc(-c2ccc([C@@H]3[C@H](CO)N4CCCCN(C(=O)NC(C)C)C[C@@H]34)cc2)c1	101.8*	x	-1.0	105.4*	51.5	-2.6	48.0*
COCC#Cc1ccc2c(c1)O[C@H](CN(C)CC1CCCC1)[C@@H](C)CN([C@H](C)CO)S2(=O)=O	u	-0.2	-1.5	98.9*	53.4	23.4	50.1*
C[C@@H]1CN([C@H](C)CO)S(=O)(=O)c2ccc(/C=C/c3ccccc3)cc2O[C@H]1CN(C)C(=O)c1ccccc1	127.7*	-3.8	x	110.7*	86.6	15.8	99.7*
C[C@@H]1CCCCO[C@@H](CN(C)C(=O)Nc2cccc3ccccc23)[C@H](C)CN([C@H](C)CO)C(=O)c2cc(N(C)C)ccc2O1	101.7*	0.3	1.9	97.5*	72.5	-34.5	0.0
Cc1ccc([N+](=O)[O-])cc1N(CC(=O)Nc1cccc(Br)c1)S(C)(=O)=O	x	0.1	x	x	x	x	x
C[C@@H]1CN([C@H](C)CO)C(=O)Cc2cc(N(C)C)ccc2O[C@H]1CN(C)Cc1ccc(Oc2ccccc2)cc1	93.7	0.2	6.7	x	x	x	x
C[C@@H]1CN([C@H](C)CO)C(=O)c2ccccc2-c2ccccc2CO[C@H]1CN(C)S(=O)(=O)c1cccs1	u	x	0.8	89.3	15.5	20.8	u
COCCCNC(=O)c1cc(-c2ccccc2)nc2c(C)cc(C)cc12	x	0.1	x	x	x	x	x
COc1ccc(NC(=O)Nc2ccc3c(c2)C(=O)N([C@@H](C)CO)C[C@H](C)[C@@H](CN(C)S(=O)(=O)c2ccc(C)cc2)OCCCC[C@@H](C)O3)cc1	97.5*	-0.5	0.2	111.1*	51.6	-18.5	8.1
CC(C)=CCc1c(O)ccc2c(=O)c(-c3ccc(O)cc3)coc12	x	0.5	x	x	x	x	x
CCN(CC(=O)Nc1cccc(OC)c1)S(=O)(=O)c1ccc2ccccc2c1	x	-0.6	x	x	x	x	x
C[C@@H]1CN([C@@H](C)CO)C(=O)c2cccc(NC(=O)Nc3ccc(F)cc3)c2O[C@H]1CN(C)Cc1ccc(Cl)c(Cl)c1	70.8	x	-5.3	x	x	x	x
COc1ccc(S(=O)(=O)Nc2ccc3c(c2)CC(=O)N([C@@H](C)CO)C[C@@H](C)[C@H](CN(C)Cc2ccccc2)O3)cc1	113.0*	-0.3	-0.7	108.2*	88.6	16.1	22.6
CC(=O)c1cccc(N(CC(=O)Nc2ccccc2C)S(C)(=O)=O)c1	x	0.5	x	x	x	x	x
O=C(Cc1ccncc1)N1CC[C@H]2[C@H](CO)Nc3ccc(-c4ccccc4)cc3[C@H]21	x	x	-1.1	x	x	x	x
Cc1ccc(S(=O)(=O)N(C)C[C@H]2OCCCC[C@@H](C)Oc3ccc(NS(=O)(=O)c4ccccc4)cc3C(=O)N([C@@H](C)CO)C[C@H]2C)cc1	u	x	-2.3	109.3*	74.3	-5.8	-2.4
O=C(C[C@H]1CC[C@@H]2[C@H](COC[C@H](O)CN2CCc2ccccc2)O1)NCc1ccc(Oc2ccccc2)cc1	102.7*	x	1.0	101.7*	94.8	-0.4	106.6*
COc1ccc(C#Cc2ccc([C@@H]3[C@@H](CO)N4CCCCN(C(=O)Nc5ccccc5)C[C@H]34)cc2)cc1	68.5	x	-2.9	x	x	x	x
CN(C)CC#Cc1ccc([C@H]2[C@@H](CO)N3CCCCN(S(=O)(=O)c4ccccc4F)C[C@H]23)cc1	82.4	x	8.0	x	x	x	x
O=S(=O)(c1ccccc1)N1CCCCN2[C@H](CO)[C@@H](c3ccc(C#Cc4cccnc4)cc3)[C@H]2C1	u	x	x	109.9*	61.8	24.9	78.7*
C[C@H](CO)N1C[C@H](C)[C@H](CN(C)C(=O)Nc2ccc(F)cc2)OCCCC[C@H](C)Oc2ccc(NC(=O)Nc3ccc4c(c3)OCO4)cc2C1=O	94.3	4.7	-1.1	x	x	x	x
C[C@H]1CN([C@@H](C)CO)C(=O)c2cccc(NC(=O)Nc3ccc(C(F)(F)F)cc3)c2O[C@H]1CN(C)Cc1ccc(C(F)(F)F)cc1	94.0	x	-1.4	x	x	x	x
O=C(C1CCCC1)N1CCCCN2[C@H](CO)[C@H](c3ccc(C#CC4CC4)cc3)[C@@H]2C1	120.0*	x	x	116.8*	95.8*	40.1*	16.5
COc1ccc(CN(C)C[C@@H]2Oc3c(NC(=O)c4ccncc4)cccc3C(=O)N([C@H](C)CO)C[C@H]2C)cc1	x	1.7	x	x	x	x	x
SMILES	T cruzi growth-1	IDH1 mut inh	KDM4C inh	T cruzi growth-2	T cruzi growth-3	NIH3T3 tox	3T3 cytotox 2
CN(C)c1ccc2c(c1)[C@H]1C[C@H](CC(=O)NCc3ccc(Oc4ccccc4)cc3)O[C@@H](CO)[C@H]1O2	131.9*	-2.1	0.4	107.0*	105.0*	-3.1	u
CCC(=O)N1CC[C@H]2[C@H](CO)Nc3ccc(-c4ccc(C(=O)N(C)C)cc4)cc3[C@H]21	106.7*	x	-0.7	104.4*	48.6	-21.8	-8.9
NC(N)=NS(=O)(=O)c1ccc(NC(=O)OC2CCCC2)cc1	x	-0.6	x	x	x	x	x
CCC(=O)N1CC[C@H]2[C@H](CO)Nc3ccc(-c4ccc(F)cc4)cc3[C@H]21	65.1	x	-0.3	x	x	x	x
COC(=O)c1cccc(NC(=O)COc2ccc([N+](=O)[O-])cc2)c1	x	-0.7	x	x	x	x	x
CCc1cc(C(=O)OC)c(NC(=S)Nc2cn(CC)nc2C(N)=O)s1	x	-0.3	x	x	x	x	x
Cc1ccc(S(=O)(=O)N(C)C[C@@H]2OCCCC[C@H](C)Oc3ccc(NS(=O)(=O)c4ccccc4)cc3C(=O)N([C@H](C)CO)C[C@H]2C)cc1	78.2	x	-2.8	x	x	x	x
O=C(OCc1cccc(O)c1O[C@@H]1O[C@H](CO)[C@@H](O)[C@H](O)[C@H]1O)C1(O)C(=O)C2C3C4C5C(C(=O)C(O)(C(=O)OCc6cccc(O)c6O[C@@H]6O[C@H](CO)[C@@H](O)[C@H](O)[C@H]6O)C2C53)C41 (some centres not stated)	x	-0.6	x	x	x	x	x
CCC(=O)N(C)C[C@@H]1Oc2cc(C#CCC3CCCC3)ccc2S(=O)(=O)N([C@H](C)CO)C[C@H]1C	94.0	0.1	-2.2	x	x	x	x
O=C(Nc1ccccc1F)N1CCCCN2[C@H](CO)[C@@H](c3ccc(C4=CCCC4)cc3)[C@H]2C1	63.8	x	1.2	x	x	x	x
